Results: ChEMBL document CHEMBL1221233, “4''-O-(omega-Quinolylamino-alkylamino)propionyl derivatives of selected macrolides with the activity against the key erythromycin resistant respiratory pathogens” (2010)
In brackets after ≈: the same amount, converted by molar mass.

Legend:
Assay type in all cases: functional
Streptococcus pneumoniae [1] = assay: Antibacterial activity against inducible resistance to macrolide and constitutive resistance to lincosamide Streptococcus pneumoniae 134 GR M by broth microdilution method
How it was run: (§1)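 MIC by CLSI broth microdilution. In the streptococcal medium, 5% horse serum replaced lysed blood. Compounds were tested as two-fold serial dilutions. Strains were first grown on Columbia agar with 5% sheep blood. The MIC was read as the lowest concentration inhibiting growth.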

Streptococcus pneumoniae [2] = assay: Antibacterial activity against constitutive MLS resistance Streptococcus pneumoniae 58 by broth microdilution method; how it was run: as §1
Staphylococcus aureus [3] = assay: Antibacterial activity against efflux-mediated macrolide-resistance Staphylococcus aureus PK1 by broth microdilution method
How it was run: (§2)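 Staphylococci were grown on Mueller-Hinton agar and then tested by CLSI-guideline broth microdilution against two-fold serial dilutions of compound. The result was recorded as the minimum inhibitory concentration.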

Streptococcus pneumoniae [4] = assay: Antibacterial activity against efflux-mediated macrolide-resistance Streptococcus pneumoniae Ci137 by broth microdilution method; how it was run: as §1
Haemophilus influenzae = assay: Antibacterial activity against Haemophilus influenzae ATCC 49247 by broth microdilution method
How it was run: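 MIC by broth microdilution following CLSI guidelines, expressed in units of lg/mL. Twofold dilutions prepared in 96-well plates. H. influenzae grown on Mueller-Hinton chocolate agar before testing.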

Staphylococcus aureus [5] = assay: Antibacterial activity against inducible resistance to macrolide, licosamide and streptogramin Staphylococcus aureus 90256 by broth microdilution method; how it was run: as §2
Streptococcus pyogenes [6] = assay: Antibacterial activity against efflux-mediated macrolide-resistance Streptococcus pyogenes 2 Finland by broth microdilution method; how it was run: as §1
Streptococcus pyogenes [7] = assay: Antibacterial activity against constitutive MLS resistance sStreptococcus pyogenes 166 GR-Micro by broth microdilution method; how it was run: as §1

Row | SMILES | MIC (Streptococcus pneumoniae [1]) [mg/L] | MIC (Streptococcus pneumoniae [2]) [mg/L] | MIC (Staphylococcus aureus [3]) [mg/L] | MIC (Streptococcus pneumoniae [4]) [mg/L] | MIC (Haemophilus influenzae) [mg/L] | MIC (Staphylococcus aureus [5]) [mg/L] | MIC (Streptococcus pyogenes [6]) [mg/L] | MIC (Streptococcus pyogenes [7]) [mg/L]
1 | CC[C@H]1OC(=O)[C@H](C)[C@@H](O[C@H]2C[C@@](C)(OC)[C@@H](OC(=O)CCNCCNc3ccc4c(=O)c(C(=O)O)cn(C)c4c3)[C@H](C)O2)[C@H](C)[C@@H](O[C@@H]2O[C@H](C)C[C@H](N(C)C)[C@H]2O)[C@](C)(O)C[C@@H](C)CN(C)[C@H](C)[C@@H](O)[C@]1(C)O | ≤ 0.125 | ≤ 0.125 | 2 (≈ 1.88 µM) | ≤ 0.125 | 8 (≈ 7.52 µM) | 4 (≈ 3.76 µM) | ≤ 0.125 | ≤ 0.125
2 | CC[C@H]1OC(=O)[C@H](C)[C@@H](O[C@H]2C[C@@](C)(OC)[C@@H](OC(=O)CCNCCNc3ccc4c(=O)c(C(=O)O)cn(C)c4c3)[C@H](C)O2)[C@H](C)[C@@H](O[C@@H]2O[C@H](C)C[C@H](N(C)C)[C@H]2O)[C@](C)(O)C[C@@H](C)C(=O)[C@H](C)[C@@H](O)[C@]1(C)O | ≤ 0.125 | ≤ 0.125 | 1 (≈ 0.953 µM) | ≤ 0.125 | 8 (≈ 7.62 µM) | 4 (≈ 3.81 µM) | 1 (≈ 0.953 µM) | ≤ 0.125
3 | CC[C@H]1OC(=O)[C@H](C)[C@@H](O[C@H]2C[C@@](C)(OC)[C@@H](OC(=O)CCNCCNc3ccc4c(=O)c(C(=O)O)cn(C5CC5)c4c3)[C@H](C)O2)[C@H](C)[C@@H](O[C@@H]2O[C@H](C)C[C@H](N(C)C)[C@H]2O)[C@](C)(O)C[C@@H](C)CN(C)[C@H](C)[C@@H](O)[C@]1(C)O | ≤ 0.125 | ≤ 0.125 | 1 (≈ 0.917 µM) | ≤ 0.125 | 4 (≈ 3.67 µM) | 2 (≈ 1.83 µM) | ≤ 0.125 | ≤ 0.125
4 | CC[C@H]1OC(=O)[C@H](C)[C@@H](O[C@H]2C[C@@](C)(OC)[C@@H](OC(=O)CCNCCNc3ccc4c(c3)c(=O)c(C(=O)O)cn4C3CC3)[C@H](C)O2)[C@H](C)[C@@H](O[C@@H]2O[C@H](C)C[C@H](N(C)C)[C@H]2O)[C@](C)(O)C[C@@H](C)CN(C)[C@H](C)[C@@H](O)[C@]1(C)O | ≤ 0.125 | ≤ 0.125 | 1 (≈ 0.917 µM) | ≤ 0.125 | 4 (≈ 3.67 µM) | 1 (≈ 0.917 µM) | ≤ 0.125 | ≤ 0.125
5 | CC[C@H]1OC(=O)[C@H](C)C(=O)[C@H](C)[C@@H](O[C@@H]2O[C@H](C)C[C@H](N(C)C)[C@H]2O)[C@](C)(OC)C[C@@H](C)C(=O)[C@H](C)[C@H]2N(CCCCn3cnc(-c4cccnc4)c3)C(=O)O[C@]12C [TELITHROMYCIN] | 0.25 (≈ 0.308 µM) | 0.25 (≈ 0.308 µM) | ≤ 0.125 | 0.25 (≈ 0.308 µM) | 2 (≈ 2.46 µM) | ≤ 0.125 | 0.5 (≈ 0.616 µM) | 16 (≈ 19.7 µM)
6 | CC[C@H]1OC(=O)[C@H](C)[C@@H](O[C@H]2C[C@@](C)(OC)[C@@H](OC(=O)CCN(C)CCNc3cc4c(cc3F)c(=O)c(C(=O)O)cn4C3CC3)[C@H](C)O2)[C@H](C)[C@@H](O[C@@H]2O[C@H](C)C[C@H](N(C)C)[C@H]2O)[C@](C)(O)C[C@@H](C)CN(C)[C@H](C)[C@H]2OC(=O)O[C@@]21C | 2 (≈ 1.74 µM) | 1 (≈ 0.871 µM) | 2 (≈ 1.74 µM) | ≤ 0.125 | 8 (≈ 6.97 µM) | 4 (≈ 3.48 µM) | ≤ 0.125 | 16 (≈ 13.9 µM)
7 | CC[C@H]1OC(=O)[C@H](C)[C@@H](O[C@H]2C[C@@](C)(OC)[C@@H](OC(=O)CCN(C)CCNc3cc4c(cc3F)c(=O)c(C(=O)O)cn4C3CC3)[C@H](C)O2)[C@H](C)[C@@H](O[C@@H]2O[C@H](C)C[C@H](N(C)C)[C@H]2O)[C@](C)(O)C[C@@H](C)CN(C)[C@H](C)[C@@H](O)[C@]1(C)O | 0.25 (≈ 0.223 µM) | 0.25 (≈ 0.223 µM) | 1 (≈ 0.891 µM) | ≤ 0.125 | 4 (≈ 3.56 µM) | 2 (≈ 1.78 µM) | ≤ 0.125 | 2 (≈ 1.78 µM)
8 | CC[C@H]1OC(=O)[C@H](C)[C@@H](O[C@H]2C[C@@](C)(OC)[C@@H](O)[C@H](C)O2)[C@H](C)[C@@H](O[C@@H]2O[C@H](C)C[C@H](N(C)C)[C@H]2O)[C@](C)(OC)C[C@@H](C)C(=O)[C@H](C)[C@@H](O)[C@]1(C)O [CLARITHROMYCIN] | > 64 | > 16 | > 64 | 4 (≈ 5.35 µM) | 8 (≈ 10.7 µM) | > 64 | 4 (≈ 5.35 µM) | > 16
9 | CC[C@H]1OC(=O)[C@H](C)[C@@H](O[C@H]2C[C@@](C)(OC)[C@@H](OC(=O)CCN(C)CCNc3cc4c(=O)c(C(=O)O)cn(C5CC5)c4cc3Cl)[C@H](C)O2)[C@H](C)[C@@H](O[C@@H]2O[C@H](C)C[C@H](N(C)C)[C@H]2O)[C@](C)(O)C[C@@H](C)CN(C)[C@H](C)[C@@H](O)[C@]1(C)O | ≤ 0.125 | ≤ 0.125 | 0.5 (≈ 0.439 µM) | ≤ 0.125 | 1 (≈ 0.878 µM) | 0.5 (≈ 0.439 µM) | ≤ 0.125 | ≤ 0.125
10 | CC[C@H]1OC(=O)[C@H](C)[C@@H](O[C@H]2C[C@@](C)(OC)[C@@H](OC(=O)CCNCCNc3ccc4c(=O)c(C(=O)O)cn(CC)c4c3)[C@H](C)O2)[C@H](C)[C@@H](O[C@@H]2O[C@H](C)C[C@H](N(C)C)[C@H]2O)[C@](C)(O)C[C@@H](C)CN(C)[C@H](C)[C@@H](O)[C@]1(C)O | ≤ 0.125 | ≤ 0.125 | 2 (≈ 1.85 µM) | ≤ 0.125 | 4 (≈ 3.71 µM) | 4 (≈ 3.71 µM) | ≤ 0.125 | ≤ 0.125
11 | CC[C@H]1OC(=O)[C@H](C)[C@@H](O[C@H]2C[C@@](C)(OC)[C@@H](OC(=O)CCNCCNc3cc4c(cc3F)c(=O)c(C(=O)O)cn4C3CC3)[C@H](C)O2)[C@H](C)[C@@H](O[C@@H]2O[C@H](C)C[C@H](N(C)C)[C@H]2O)[C@](C)(O)C[C@@H](C)CN(C)[C@H](C)[C@H]2OC(=O)O[C@@]21C | ≤ 0.125 | ≤ 0.125 | 0.25 (≈ 0.22 µM) | ≤ 0.125 | 2 (≈ 1.76 µM) | 1 (≈ 0.882 µM) | ≤ 0.125 | ≤ 0.125
12 | CC[C@H]1OC(=O)[C@H](C)[C@@H](O[C@H]2C[C@@](C)(OC)[C@@H](OC(=O)CCNCCNc3cc4c(=O)c(C(=O)O)cn(C5CC5)c4cc3Cl)[C@H](C)O2)[C@H](C)[C@@H](O[C@@H]2O[C@H](C)C[C@H](N(C)C)[C@H]2O)[C@](C)(O)C[C@@H](C)C(=O)[C@H](C)[C@@H](O)[C@]1(C)O | ≤ 0.125 | ≤ 0.125 | 0.5 (≈ 0.451 µM) | ≤ 0.125 | 2 (≈ 1.8 µM) | 4 (≈ 3.6 µM) | ≤ 0.125 | ≤ 0.125
13 | CC[C@H]1OC(=O)[C@H](C)[C@@H](O[C@H]2C[C@@](C)(OC)[C@@H](OC(=O)CCNCCNc3ccc4c(c3)c(=O)c(C(=O)O)cn4C3CC3)[C@H](C)O2)[C@H](C)[C@@H](O[C@@H]2O[C@H](C)C[C@H](N(C)C)[C@H]2O)[C@](C)(O)C[C@@H](C)CN(C)[C@H](C)[C@H]2OC(=O)O[C@@]21C | 0.25 (≈ 0.224 µM) | 0.25 (≈ 0.224 µM) | 1 (≈ 0.896 µM) | ≤ 0.125 | 2 (≈ 1.79 µM) | 2 (≈ 1.79 µM) | 0.25 (≈ 0.224 µM) | ≤ 0.125
14 | CC[C@H]1OC(=O)[C@H](C)[C@@H](O[C@H]2C[C@@](C)(OC)[C@@H](OC(=O)CCNCCCCNc3cc4c(cc3F)c(=O)c(C(=O)O)cn4C3CC3)[C@H](C)O2)[C@H](C)[C@@H](O[C@@H]2O[C@H](C)C[C@H](N(C)C)[C@H]2O)[C@](C)(O)C[C@@H](C)C(=O)[C@H](C)[C@@H](O)[C@]1(C)O | 2 (≈ 1.78 µM) | 8 (≈ 7.13 µM) | 2 (≈ 1.78 µM) | ≤ 0.125 | 2 (≈ 1.78 µM) | > 64 | ≤ 0.125 | 8 (≈ 7.13 µM)
